Source: PubChem BioAssay
hIAP block – human IAP inhibition. P09923. purified IAP, CDP-Star luminescence, 30 min. inhibition, % at 10 µM. 330,000 compounds, 0.12% hits. AID 2544;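 active means inhibition reaching a set limit with compound at 10 µM in the primary screen, cut at about 35% in these data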;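 further: plate controls were DMSO wells with enzyme for no effect and no-enzyme buffer wells for full effect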
Target sequence (P09923 whole entry, looked up): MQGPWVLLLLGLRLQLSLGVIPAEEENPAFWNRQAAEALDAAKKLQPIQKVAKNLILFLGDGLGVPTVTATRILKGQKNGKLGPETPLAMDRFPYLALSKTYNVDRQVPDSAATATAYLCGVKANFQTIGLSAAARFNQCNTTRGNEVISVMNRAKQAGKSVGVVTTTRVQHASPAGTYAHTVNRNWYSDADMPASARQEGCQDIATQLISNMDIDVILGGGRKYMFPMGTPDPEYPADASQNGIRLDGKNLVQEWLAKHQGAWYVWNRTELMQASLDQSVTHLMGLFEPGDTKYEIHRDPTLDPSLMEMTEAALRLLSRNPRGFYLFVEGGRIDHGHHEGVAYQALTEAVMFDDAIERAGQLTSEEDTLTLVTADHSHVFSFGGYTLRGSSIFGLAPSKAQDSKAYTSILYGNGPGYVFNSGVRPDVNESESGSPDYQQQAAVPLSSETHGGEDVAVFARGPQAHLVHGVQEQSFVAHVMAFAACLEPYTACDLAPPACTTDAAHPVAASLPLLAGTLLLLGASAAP
hIAP activ – increases human intestinal alkaline phosphatase activity; P09923; purified human IAP, CDP-Star luminescence, 30 min; stronger effect = higher value; 1 = vehicle-only enzyme, 0 = enzyme-free background; activation factor at 10 µM; 330,000 compounds, 0.16% hits; AID 2524;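 active means activation factor of the enzyme at least 2-fold when tested at 20 µM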
bIAP activator – intestinal alkaline phosphatase (bovine) activation. purified bovine IAP, CDP-star luminescence, 30 min; stronger effect = higher value; fold of DMSO-control signal, blank-subtracted. activation factor at 20 µM. 200,000 compounds, 0.17% hits. AID 1016;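 active means activation factor of 2 or more at 20 µM, a signal rise over negative controls twice the positive control's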
mIAP act – increases mouse intestinal alkaline phosphatase activity; muIAP, CDP-Star luminescence, 30 min; stronger effect = higher value; 1 = vehicle-only enzyme signal, 0 = enzyme-free wells; activation factor at 10 µM; 330,000 compounds, 0.24% hits;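 active means activation factor of at least 2 at 20 µM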
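Assay system: mouse IAP enzyme; Reagent: CDP-Star chemiluminescent phosphatase substrate; Compound: DMSO-dissolved test compounds; Incubation: 30 min, room temperature; Technique: luminescence from enzymatic CDP-Star hydrolysis; Controls: DMSO-only wells and no-enzyme negative control.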
bIAP inhibitor – intestinal alkaline phosphatase (bovine) inhibition; purified bovine IAP, CDP-star luminescence, 30 min; inhibition, % at 20 µM; 190,000 tested, under 10 active; AID 1019;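 active means over 50% inhibition of intestinal alkaline phosphatase at 20 µM in the single-dose screen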
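System: Purified bovine intestinal alkaline phosphatase (IAP) enzyme | Input: IAP diluted 1/65,000,000 in the well | Also added: CDP-star chemiluminescent phosphatase substrate, 30 µM final | Dosing: 20 µM single dose | Times: Enzyme reaction for 30 min at room temperature | Detection: Luminescence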
mIAP block – blocks mouse intestinal alkaline phosphatase; inhibition, % at 10 µM; 330,000 compounds, 0.2% hits; purified mouse IAP, CDP-Star luminescence, 30 min;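 active means inhibition of at least 40% at 10 µM in the primary screen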;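 further: plate controls were DMSO with enzyme for no effect and no enzyme wells for full effect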
* hit, by the source's call; · = not tested or not shown. Only some compounds are listed: those with a hit (about 0.77% of all), similar ones and a draw of the others.

SMILES	hIAP block	hIAP activ	bIAP activator	mIAP act	bIAP inhibitor	mIAP block
Cc1ccc(NC(=S)NC2CCCCC2)cc1S(=O)(=O)N(C)C	-35.3	1.35	1.2	2.36*	-22.9	-136.0
CCc1ccc(NC(=O)C2CCN(S(=O)(=O)c3ccc4c(c3)CC(C)N4C(C)=O)CC2)cc1 (centres undefined)	7.7	0.923	·	2.13*	·	-112.6
C[C@@H]1CN([C@@H](C)CO)C(=O)Cc2cc(NS(=O)(=O)c3ccccc3)ccc2O[C@H]1CN(C)S(C)(=O)=O	-10.3	1.1	·	1.02	·	-2.0
Cc1cc2cccc(C)c2nc1SCC(=O)NNC(=O)c1ccco1	-73.6	1.74	1.2	1.08	-22.9	-7.8
CCOC(=O)N1CCC(NC(=O)c2ccc3c(c2)N(Cc2ccccc2)CCS3)CC1	4.0	0.96	2.5*	1.27	-151.7	-27.2
COc1ccc(OC)c(NC(=O)CSCc2cnn(-c3ccccc3)c2-n2cccc2)c1	-6.5	1.06	0.9	0.992	5.4	0.8
N#Cc1c(NCCN)nc(NCc2ccccc2)c2c1CCN(Cc1ccccc1)C2	·	·	3*	·	-195.4	·
O=c1cc(-c2ccc(O)cc2)oc2c1ccc1ccccc12	-8.9	1.09	·	0.961	·	3.9
COc1ccc(CCNC(=O)C2CCN(C(=O)c3ccc([N+](=O)[O-])cc3)CC2)cc1	-20.9	1.21	1	0.993	2.6	0.7
O=c1[nH]n2c(=O)c3c([nH]c2c1N=Nc1cccc(Cl)c1)CCC3	·	·	1.2	·	-24.0	·
COc1ccc(NC(=O)Nc2ccc3c(c2)N(C)C(=O)CS3)cc1OC	-20.1	1.2	1.1	2.22*	-9.1	-122.4
C#CCOCCOCCOCCNc1nc(N2CCN(C(=O)[C@H](Cc3cc4ccccc4[nH]3)n3cc([C@@H](N)CC(C)C)nn3)CC2)nc(N2CCN(C(=O)[C@H](Cc3cc4ccccc4[nH]3)n3cc([C@@H](N)CC(C)C)nn3)CC2)n1	-12.1	1.12	3.2*	2.09*	-220.4	-109.2
O=CN1CCN(c2c([N+](=O)[O-])c(=O)oc3ccccc23)CC1	9.0	0.91	·	0.925	·	7.5
Cn1c(=O)[nH]c(=O)c2c1nc(NCCCn1ccnc1)n2Cc1ccccc1	-23.1	1.23	2.5*	1.11	-147.6	-10.6
CCOC(=O)Cc1csc(NC(=O)c2cc(-c3ccncc3)nc3ccccc23)n1	-4.2	1.04	·	1.02	·	-2.5
CC1(C)Oc2ccc(C(=O)N/N=C/c3ccc(O)cc3)cc2NC1=O	8.1	0.919	·	1.06	·	-5.6
Cc1ccc(F)c(CNC(=O)C2CCC(=O)N(CCCN3CCCC3=O)C2)c1F (centres undefined)	-4.4	1.04	·	0.986	·	1.4
CC1=C(C#N)C(=O)N(C2CCS(=O)(=O)C2)C(=O)/C1=C\c1ccc(C)o1 (centres undefined)	11.7	0.883	·	0.95	·	5.0
O=C1CCC/C(=N/NC(=O)c2sc3ccccc3c2Cl)C1	-177.2	2.77*	·	1.05	·	-5.4
CCC(=O)OCCNc1cc(SCCC(=O)OC)c2nonc2c1[N+](=O)[O-]	-4.0	1.04	0.9	0.881	13.7	11.9
S=C(Nc1cc(Cl)cc(Cl)c1)NC1CCN(Cc2ccccc2)CC1	8.1	0.919	·	3.21*	·	-220.6
Cn1c(=O)c2c(nc(N/N=C/c3ccco3)n2C)n(C)c1=O	-35.3	1.35	2.1*	0.945	-108.5	5.5
CN(c1cccc(NC(=O)CN(c2ccc(Cl)c(Cl)c2)S(=O)(=O)c2ccccc2)c1)S(C)(=O)=O	6.8	0.932	1	1.53	-2.1	-52.7
CCOC(=O)C1CCN(C(=O)COc2ccc(Br)cc2C)CC1	2.9	0.971	1	1.07	-3.1	-7.5
O=C(Nc1nc(-c2ccccc2)cs1)NC1CCCCC1	-4.7	1.05	0.8	2.57*	17.1	-156.9
SMILES	hIAP block	hIAP activ	bIAP activator	mIAP act	bIAP inhibitor	mIAP block
CCCOc1ccc(CNC(=S)NCc2ccc(OC(C)C)cc2)cc1	-22.1	1.22	1	4.15*	-1.7	-315.0
CC[C@H](C)Cc1cn([C@@H](CCCCNC(=O)OC(C)(C)C)C(=O)NCCCCCCCCCCC(=O)N2CCN(C(=O)OC(C)(C)C)CC2)nn1	3.3	0.967	·	2.19*	·	-118.6
O=C(CSc1nnc(-c2ccc3c(c2)OCO3)o1)Nc1c(F)cccc1F	-21.5	1.22	·	0.451	·	54.9*
CC(CNC(=S)Nc1cc(F)cc(F)c1)CSc1ccc(Cl)cc1 (centres undefined)	-22.0	1.22	0.7	3.19*	26.4	-218.8
COc1cc(C2c3c(oc4ccc(Cl)cc4c3=O)C(=O)N2Cc2ccco2)cc(OC)c1OC (centres undefined)	·	·	2.6*	·	-164.5	·
NS(=O)(=O)c1ccc(N2N=C(c3ccccc3)CC2c2ccc(F)cc2)cc1 (centres undefined)	-20.9	1.21	1.4	2.08*	-40.7	-108.4
Cc1cc(C)n(C(=O)CCC(=O)NCc2ccccc2)n1	10.9	0.891	1	0.44	0.9	56.0*
Cn1c(=O)[nH]c(=O)c2c1nc(NCCCn1ccnc1)n2CCOc1ccccc1	-13.6	1.14	3.9*	1.07	-289.5	-7.0
COc1ccc(CCNC(=O)c2cc(-c3ccccc3O)n[nH]2)cc1OC	5.6	0.944	2*	1.91	-104.0	-91.3
CCCC(=O)OCCNc1cc(Sc2nc3ccccc3[nH]2)c2nonc2c1[N+](=O)[O-]	12.1	0.879	3.5*	0.882	-251.2	11.8
COc1ccc(NC(=S)NCCC(c2ccccc2)c2ccccc2)c(OC)c1	-2.2	1.02	1.4	1.77	-38.2	-76.9
COc1ccc(N2C(=O)N3[C@H](c4cccc(C)c4)[C@@H]4C(=O)N(Cc5ccccc5)C(=O)[C@@H]4[C@]3(Cc3ccccc3)C2=O)cc1	-18.0	1.18	·	1.06	·	-5.7
CN(CC(=O)Nc1cc(Cl)ccc1C#N)C1CCS(=O)(=O)C1 (centres undefined)	-20.3	1.2	·	1.26	·	-26.5
COC(=O)c1ccc(NC(=O)Nc2ccc(F)c(Cl)c2)cc1	-29.3	1.29	1	2.29*	-0.8	-128.8
Cc1noc(C)c1S(=O)(=O)N(C)C[C@H]1Oc2ccc(NC(=O)NC3CCCCC3)cc2C(=O)N([C@H](C)CO)C[C@@H]1C	2.2	0.978	·	2.57*	·	-157.4
CCc1ccc(C(=O)NNC(=O)c2n[nH]c(=O)c3ccccc23)cc1	-67.2	1.67	·	0.885	·	11.5
CCSC(=O)N(CC)CC(=O)Nc1c(CC)cccc1CC	-8.4	1.08	0.9	1.05	10.3	-5.4
CCc1ccc(NC(=O)C2CCN(S(=O)(=O)c3c(C)noc3/C=C/N(C)C)CC2)cc1	-45.1	1.45	·	1.37	·	-36.7
O=S(=O)(c1ccccc1)C1(C2CC(c3ccccc3)=NO2)CC(O)C1 (centres undefined)	17.9	0.821	·	1.05	·	-5.0
Cc1cc(C)cc(NC(=O)Nc2ccc(N3CCCCC3)cc2)c1	-17.8	1.18	·	2*	·	-100.4
